Only a selection was taken, and hits are over-represented in it overall.
UPR XBP1 act: activators of adaptive arm of unfolded protein response (XBP1) | CHO-XBP1 luciferase reporter, IRE1-XBP1 UPR activation, luminescence; percent of tunicamycin response, DMSO as zero | AID 463104 | 330,000 compounds, 0.33% hits | activation, % at 20 µM;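 active = versus positive control, 20 µM dose yields 30% or more activation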
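Signal: luciferase luminescence; Assay system: CHO-XBP1 luciferase reporter cells; Amount: one thousand reporter cells per well; Dosing: 20 µM single concentration, DMSO 1%; Benchmarks: high control tunicamycin 10 µg/mL final, low control DMSO vehicle only; Schedule: 6 h compound exposure at 37 °C, 5% CO2; Evaluation: percent activation relative to tunicamycin reference.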
697 NFkB inh: lowers PMA/ionomycin-induced NF-kB signal in 697 B cells; inhibition, % at 4 µM; AID 435022; 330,000 compounds, 0.33% hits; 697 B-cell NF-kB luciferase reporter, 16 h; in the data active = inhibition above about 35%
Jurkat NFkB inh: lowers PMA/ionomycin-induced NF-kB signal in Jurkat cells; PMA/ionomycin-induced NF-kB luciferase reporter, luminescence; inhibition, % at 4 µM; 330,000 compounds, 0.53% hits; in the data active = inhibition above about 50%
CHOP inhibitor: CHOP inhibition in unfolded protein response; inhibition, % at 10 µM; CHO-K1 CHOP-promoter luciferase, tunicamycin-induced, 15-18 h; 220,000 compounds, 3.8% hits;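 active = compounds that reduced the stress-induced luciferase reporter signal by more than about 70% of percent inhibition, limit read from the data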
UPR CHOP act: apoptotic UPR (CHOP) activation; CHO-CHOP luciferase reporter, luminescence; percent of tunicamycin response over DMSO baseline; activation, % at 10 µM; 330,000 compounds, 0.34% hits;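 active = at 10 µM dose, activation of 40% or more, normalized to positive control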
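Dosing – one dose, 10 µM in 0.5% DMSO · System – CHO-CHOP cells, stable luciferase reporter of PERK-eIF2a-CHOP signalling · Input – 500 cells/well · Control set – tunicamycin 10 µg/mL final as positive, DMSO-only wells as negative · Timing – 6 h compound treatment, 37 °C · Measure – % activation vs tunicamycin · Technique – luminescence read with Steady-Glo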
697 NFkB conf: lowers PMA/ionomycin-induced NF-kB signal in 697 B cells; shares compounds with 697 NFkB inh; 697 B-cell NF-kB luciferase, 16 h; inhibition, % at 4 µM; 2,000 compounds, 35% hits; AID 449746; in the data active = inhibition mostly above about 28%, no sharp cut-off; inactive = mostly below about 22%
Of the large screens only hits and unclear results are named; the others gave an inactive call (follow-up assays come after a bar, where shown).

CNC(=O)c1cc(Oc2ccc(NC(=O)Nc3ccc(Cl)c(C(F)(F)F)c3)cc2)ccn1	697 NFkB inh 62.5 (no result: CHOP inhibitor) | 697 NFkB conf 59.5
O=c1oc(C2(O)CCCCC2)cc2ccc(/C=C/c3ccc(F)cc3)cc12	none (no result: CHOP inhibitor)
C[C@H]1C=CC(=O)O[C@H]1c1ccccc1	697 NFkB inh 46 (no result: CHOP inhibitor) | 697 NFkB conf inactive
Cc1ccc(CNC(=O)CCc2c(C)nc3c(c(C)nn3-c3ccc(C)cc3)c2C)cc1	none
COc1ccc2[nH]c3c(c2c1)CCN1C(=O)C(CC(=O)NCc2cccc(C(F)(F)F)c2)C[C@H](C(=O)N(C(C)C)C(C)C)[C@@]31C (some centres not stated)	697 NFkB inh 35 (no result: Jurkat NFkB inh, CHOP inhibitor) | 697 NFkB conf inactive
O=S(=O)(NCc1ccncc1)c1ccc(Br)s1	697 NFkB inh 51 (no result: CHOP inhibitor) | 697 NFkB conf 45
Cc1cc(NC(=O)COC(=O)c2c(Cl)cccc2Cl)no1	none (no result: CHOP inhibitor) | 697 NFkB conf inactive
CC1CCN(C(=O)CCCOc2cc(=O)n(C)c3ccccc23)CC1	697 NFkB inh 38 | 697 NFkB conf 38
COc1ccc(C)cc1NS(=O)(=O)c1ccc(NC(=O)CN(c2cc([N+](=O)[O-])ccc2C)S(C)(=O)=O)cc1	697 NFkB inh 38.3 | 697 NFkB conf inactive
COc1ccc(C(=O)N/N=C/c2cc(Br)ccc2O)cc1OC	697 NFkB inh 37.0 | 697 NFkB conf inactive
CCOC(=O)c1c(-c2ccc(C)o2)csc1NC(=S)NC(=O)N(C)C	none
Cc1ccc(-c2cc3onc(-c4ccccc4)c3c(=O)n2C)cc1	none (no result: CHOP inhibitor) | 697 NFkB conf inactive
CCOC(=O)Cn1c(S(=O)(=O)Cc2ccc(F)cc2)nc(-c2ccccc2)c1-c1ccccc1	none
COc1ccc(CC(=O)N2CCc3cc(OC)c(OC)cc3C2C)c(OC)c1 (configuration not stated)	none (no result: CHOP inhibitor)
CCOC(=O)c1c(NC(=O)CC2Nc3ccccc3NC2=O)sc(C)c1C (configuration not stated)	none
CCOC(=O)c1sc2ccccc2c1OC(=O)c1ccccc1OC	none
CSc1nnc2c3ccccc3n(CCc3ccccc3)c2n1	none (no result: CHOP inhibitor) | 697 NFkB conf inactive
Cc1cc(C(=O)Cn2nnc3ccccc3c2=O)c(C)n1-c1ccccc1F	none | 697 NFkB conf inactive
CCOc1ccc(NC(=O)Cn2sc3nc(C)cc(C)c3c2=O)cc1	none
CCCOc1ccc(-c2cc3onc(-c4ccccc4)c3c(=O)n2C)cc1	none (no result: CHOP inhibitor) | 697 NFkB conf inactive
C#CCn1c(S(=O)(=O)Cc2ccc(F)cc2)nc(-c2ccccc2)c1-c1ccccc1	none | 697 NFkB conf inactive
NC(=O)C1CCN(C(=O)COc2ccc3ccccc3c2Br)CC1	697 NFkB inh 57 (no result: CHOP inhibitor) | 697 NFkB conf 60
COC(=O)c1ccc(COc2ccc(/C=C(\C#N)c3nc4ccccc4[nH]3)cc2OC)o1	none
CCn1c(=O)cc(SCC(=O)N2CCN(C)CC2)c2ccccc21	697 NFkB inh 42 | 697 NFkB conf 34
COc1ccccc1N1CCN(/N=C/c2cccc(Cl)c2)CC1	none (no result: CHOP inhibitor)
O=C1/C(=C/c2ccc(O)c(O)c2)SC(=S)N1Nc1ccccc1	none (no result: UPR XBP1 act, 697 NFkB inh, Jurkat NFkB inh, UPR CHOP act)
Fc1ccc(CO/N=C2\CCCc3nonc32)cc1	none
CC(=O)NC(CC(=O)Oc1ccc(C)cc1Br)c1ccccc1 (configuration not stated)	none (no result: CHOP inhibitor)
Nn1cnc2c(c1=O)C1(CCCCC1)Cc1ccccc1-2	none
CC(=O)Nc1ccc(/C(C)=N/Nc2nc(Nc3ccccc3)nc(N3CCOCC3)n2)cc1	697 NFkB inh 53 | 697 NFkB conf inactive
COc1ccc(OC)c(S(=O)(=O)Nc2ccc(-c3ccc4nncn4n3)cc2)c1	697 NFkB inh 35 (no result: CHOP inhibitor) | 697 NFkB conf inactive
Cc1cc(C)c2nc(NC(=O)c3ccco3)sc2c1	none (no result: CHOP inhibitor) | 697 NFkB conf inactive
COc1cccc(Nc2ncnc3ccccc23)c1	none
CCOc1cc(/C=N\Nc2nc(Nc3ccccc3)nc(N3CCOCC3)n2)ccc1OC(=O)c1ccco1	697 NFkB inh 59 | 697 NFkB conf 46
COCCn1c(C)cc(C(=O)COC(=O)c2n[nH]c3ccccc23)c1C	none | 697 NFkB conf inactive
O=C(Nc1ncccc1O)c1ccc2c(c1)OCCO2	none (no result: CHOP inhibitor) | 697 NFkB conf inactive
CCc1ccc(/C=C2/SC(=S)N(CCC(=O)Nc3ccc(C(=O)O)cc3)C2=O)cc1	697 NFkB inh 76.9 (no result: CHOP inhibitor) | 697 NFkB conf 71.9
COc1cc(CCCN2C(=S)NC[C@@H]2c2ccccc2)cc(OC)c1OC	none
Cc1c(CC(=O)NCCCC(=O)O)c(=O)oc2cc3c(cc12)CCC(C)(C)O3	697 NFkB inh 52 (no result: CHOP inhibitor) | 697 NFkB conf 51
Cn1c(=O)[nH]c(=O)c2c1nc(N1CCNCC1)n2Cc1ccccc1	none (no result: CHOP inhibitor)
CCC(C)[C@H](N)c1nnc(SCC(=O)c2ccc(Cl)cc2)o1 (some centres not stated)	697 NFkB inh 44 | 697 NFkB conf 32
Cc1cc(N2CCOCC2)n2ncc(-c3ccccc3)c2n1	none | 697 NFkB conf inactive
COc1ccc(C(=O)N2CCCC(c3ccccc3)=N2)cc1	none
O=C(CCNc1n[nH]c(=O)[nH]c1=O)N/N=C/c1ccc(C(F)(F)F)cc1	none
COc1ccc(/C=C2\N=C(SC)N(c3ccccc3OC)C2=O)cc1	none | 697 NFkB conf inactive
CCN(CC)C(=O)c1ccc(S(=O)(=O)Cc2ccc(C)cc2)c([N+](=O)[O-])c1	697 NFkB inh 40.0 (no result: CHOP inhibitor) | 697 NFkB conf 39.1
Cc1c(CCC(=O)N2CCC(C(=O)O)CC2)c(=O)oc2cc3oc4c(c3cc12)CCCC4	697 NFkB inh 49 (no result: CHOP inhibitor) | 697 NFkB conf 47
CC(CCc1ccccc1)NC(=O)c1ccc(NC(=O)c2cccc(Br)c2)cc1 (configuration not stated)	none
Cc1ccc(-c2nc3nc4ccccc4nc3n2Cc2ccco2)cc1	none | 697 NFkB conf inactive
Cc1ccc(S(=O)(=O)c2ccc(Cl)cc2)cc1S(=O)(=O)NC(C)C(=O)O (configuration not stated)	none
Cc1nc(N2CCC(C)CC2)c2c(C)c(C(=O)O)sc2n1	697 NFkB inh 35 | 697 NFkB conf inactive
COc1cc(/C=N/NC(=O)c2ccc(-n3cccc3)cc2)ccc1O	697 NFkB inh 42.9 | 697 NFkB conf inactive
CC(C)N1C(=O)S/C(=C/c2ccc3c(c2)n(C)c(=O)n3C)C1=O	697 NFkB inh 47.1 | 697 NFkB conf 40.4
O=C(Nc1cc(C(=O)N2CCCC2)ccc1N1CCCC1)c1ccccc1F	697 NFkB inh 44 | 697 NFkB conf inactive
C/C(=N\Nc1nncc2ccccc12)c1ccc(O)cc1	none (no result: CHOP inhibitor) | 697 NFkB conf inactive
Cc1cccc(-c2oc3ccc(-c4ccc5c(c4)OCO5)cc3c2/C=C/c2ccc(N)cc2)c1	none (no result: CHOP inhibitor)
Cc1cc(C(=O)Nc2c(F)cc(F)cc2Br)n(-c2ccccc2)n1	none (no result: CHOP inhibitor)
O=C(Nc1nc2c(Br)cc(Br)cc2c(=O)s1)c1ccco1	697 NFkB inh 36 | 697 NFkB conf 37

Screening results as filed in PubChem.
